Measured values published in the array DNA melting data of Ke et al. (doi:10.1101/2024.01.08.574731).

How the values were obtained:
[1] = folding enthalpy; higher = less favourable; fluorescence melt of hairpins on a sequencing array, two-state fit; conditions: sodium 0.088 M
Procedure, shortened: (§1)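 Folding enthalpy and melting temperature were estimated with bootstrapped two-state fits and combined across four replicates by inverse-variance weighting, with fitted temperatures raised by 9.35 °C to match UV melts. The data were Cy3 fluorescence of library hairpins, with annealed Cy3 and quencher oligos, on a sequenced MiSeq flow cell in 50 mM Na-HEPES pH 8.0, 25 mM NaCl, imaged in 2.5 °C steps up to 60 °C and normalised to pre-quench Cy3 and control constructs.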

[2] = melting temperature; fluorescence melt of hairpins on a sequencing array, two-state fit, raised by 9.35 °C to match UV melts; conditions: sodium 0.088 M
Procedure, shortened: as §1

Sequence: GATCAGAAATCTGATC ((((((....))))))
- folding enthalpy [1]: -35.2 kcal/mol
- Tm [2]: 46 °C

Sequence: GATCAGAAGACTGATC ((((((....))))))
- folding enthalpy [1]: -29.1 kcal/mol
- Tm [2]: 44.9 °C

Sequence: GATCAGAAGCTGATC ((((((...))))))
- folding enthalpy [1]: -33 kcal/mol
- Tm [2]: 48 °C

Sequence: GATCAGACCACTGATC ((((((....))))))
- folding enthalpy [1]: -37.1 kcal/mol
- Tm [2]: 49.4 °C

Sequence: GATCAGACGCCTGATC ((((((....))))))
- folding enthalpy [1]: -40.1 kcal/mol
- Tm [2]: 50 °C

Sequence: GATCAGACGCTGATC ((((((...))))))
- folding enthalpy [1]: -34.2 kcal/mol
- Tm [2]: 47.7 °C

Sequence: GATCAGACTCCTGATC ((((((....))))))
- folding enthalpy [1]: -36.1 kcal/mol
- Tm [2]: 47.5 °C

Sequence: GATCAGACTTCTGATC ((((((....))))))
- folding enthalpy [1]: -36.3 kcal/mol
- Tm [2]: 50.3 °C

Sequence: GATCAGAGAACTGATC ((((((....))))))
- folding enthalpy [1]: -30.5 kcal/mol
- Tm [2]: 44.5 °C

Sequence: GATCAGAGACCTGATC ((((((....))))))
- folding enthalpy [1]: -34.6 kcal/mol
- Tm [2]: 45.6 °C

Sequence: GATCAGATACTGATC ((((((...))))))
- folding enthalpy [1]: -34.2 kcal/mol
- Tm [2]: 50.6 °C

Sequence: GATCAGATAGCTGATC ((((((....))))))
- folding enthalpy [1]: -38 kcal/mol
- Tm [2]: 46.8 °C

Sequence: GATCAGATCCCTGATC ((((((....))))))
- folding enthalpy [1]: -31.8 kcal/mol
- Tm [2]: 48.3 °C

Sequence: GATCAGATGCCTGATC ((((((....))))))
- folding enthalpy [1]: -23.8 kcal/mol
- Tm [2]: 48.4 °C

Sequence: GATCAGATGGCTGATC ((((((....))))))
- folding enthalpy [1]: -30.4 kcal/mol
- Tm [2]: 49.3 °C

Sequence: GATCAGCAGGCTGATC ((((((....))))))
- folding enthalpy [1]: -42.1 kcal/mol
- Tm [2]: 59.2 °C

Sequence: GATCAGCCAGCTGATC ((((((....))))))
- folding enthalpy [1]: -40.1 kcal/mol
- Tm [2]: 56.5 °C

Sequence: GATCAGCCGACTGATC ((((((....))))))
- folding enthalpy [1]: -35.5 kcal/mol
- Tm [2]: 49.6 °C

Sequence: GATCAGCGAAAGCTATC (((.(((....))))))
- folding enthalpy [1]: -12 kcal/mol
- Tm [2]: 32.6 °C

Sequence: GATCAGCGATCTGATC ((((((....))))))
- folding enthalpy [1]: -19.5 kcal/mol
- Tm [2]: 50 °C

Sequence: GATCAGCGCCTGATC ((((((...))))))
- folding enthalpy [1]: -38.9 kcal/mol
- Tm [2]: 48.7 °C

Sequence: GATCAGCGCGCTGATC ((((((....))))))
- folding enthalpy [1]: -43 kcal/mol
- Tm [2]: 67.4 °C

Sequence: GATCAGCGTACTGATC ((((((....))))))
- folding enthalpy [1]: -30.2 kcal/mol
- Tm [2]: 51.6 °C

Sequence: GATCAGCTTTCTGATC ((((((....))))))
- folding enthalpy [1]: -35 kcal/mol
- Tm [2]: 50.5 °C

Sequence: GATCAGGAACCTGATC ((((((....))))))
- folding enthalpy [1]: -35 kcal/mol
- Tm [2]: 54.5 °C

Sequence: GATCAGGAGCCTGATC ((((((....))))))
- folding enthalpy [1]: -31.6 kcal/mol
- Tm [2]: 49.9 °C

Sequence: GATCAGGAGGCTGATC ((((((....))))))
- folding enthalpy [1]: -37.2 kcal/mol
- Tm [2]: 48.2 °C

Sequence: GATCAGGATACTGATC ((((((....))))))
- folding enthalpy [1]: -33.8 kcal/mol
- Tm [2]: 56 °C

Sequence: GATCAGGCATCTGATC ((((((....))))))
- folding enthalpy [1]: -45.1 kcal/mol
- Tm [2]: 55.6 °C

Sequence: GATCAGGCGGCTGATC ((((((....))))))
- folding enthalpy [1]: -47.8 kcal/mol
- Tm [2]: 53.2 °C

Sequence: GATCAGGGATCTGATC ((((((....))))))
- folding enthalpy [1]: -29.1 kcal/mol
- Tm [2]: 57.1 °C

Sequence: GATCAGGGCACTGATC ((((((....))))))
- folding enthalpy [1]: -37.2 kcal/mol
- Tm [2]: 59.8 °C

Sequence: GATCAGGGCCTGATC ((((((...))))))
- folding enthalpy [1]: -68.2 kcal/mol
- Tm [2]: 53 °C

Sequence: GATCAGGGGCTGATC ((((((...))))))
- folding enthalpy [1]: -27.4 kcal/mol
- Tm [2]: 47.5 °C

Sequence: GATCAGGGTCTGATC ((((((...))))))
- folding enthalpy [1]: -24.1 kcal/mol
- Tm [2]: 49.7 °C

Sequence: GATCAGGTTACTGATC ((((((....))))))
- folding enthalpy [1]: -38.2 kcal/mol
- Tm [2]: 57.6 °C

Sequence: GATCAGGTTCTGATC ((((((...))))))
- folding enthalpy [1]: -34.1 kcal/mol
- Tm [2]: 50.5 °C

Sequence: GATCAGGTTGCTGATC ((((((....))))))
- folding enthalpy [1]: -46.3 kcal/mol
- Tm [2]: 51.2 °C

Sequence: GATCAGTAAGCTGATC ((((((....))))))
- folding enthalpy [1]: -41.3 kcal/mol
- Tm [2]: 52.3 °C

Sequence: GATCAGTACGCTGATC ((((((....))))))
- folding enthalpy [1]: -44.1 kcal/mol
- Tm [2]: 53.8 °C

Sequence: GATCAGTAGCCTGATC ((((((....))))))
- folding enthalpy [1]: -31.4 kcal/mol
- Tm [2]: 49.6 °C

Sequence: GATCAGTCCCCTGATC ((((((....))))))
- folding enthalpy [1]: -35.7 kcal/mol
- Tm [2]: 49.3 °C

Sequence: GATCAGTCCGCTGATC ((((((....))))))
- folding enthalpy [1]: -53.2 kcal/mol
- Tm [2]: 53.1 °C

Sequence: GATCAGTCGCCTGATC ((((((....))))))
- folding enthalpy [1]: -57.2 kcal/mol
- Tm [2]: 51.5 °C

Sequence: GATCAGTCGCTGATC ((((((...))))))
- folding enthalpy [1]: -29.6 kcal/mol
- Tm [2]: 49.8 °C

Sequence: GATCAGTGGACTGATC ((((((....))))))
- folding enthalpy [1]: -37 kcal/mol
- Tm [2]: 51.8 °C

Sequence: GATCAGTTACTGATC ((((((...))))))
- folding enthalpy [1]: -41.7 kcal/mol
- Tm [2]: 51.4 °C

Sequence: GATCAGTTTTCTGATC ((((((....))))))
- folding enthalpy [1]: -30.5 kcal/mol
- Tm [2]: 52.3 °C
